In general, CC50 refers to the concentration giving 50% cytotoxicity. Read a low CC50 as greater toxicity to the cells. As a reminder, the EC50 is the concentration giving half of the maximal effect.

The first test relates to HT-29. In words: Growth inhibition of human HT-29 cells measured after 72 hrs by Celltiter-Glo reagent based assay. As to conditions: HT-29, 72 h; call rule not given here. It is filed as functional.
Take `CSc1ccc(/C=C2/C(C)=C(C(C)C(=O)NCCN3CCCC3)c3cc(F)ccc32)cc1` (stereo not given): the CC50 came to 2030 nM.
With `CCN(CCN(C)C)C(=O)C(C)C1=C(C)/C(=C/c2ccc(SC)cc2)c2ccc(F)cc21` (stereo not given), the half-maximal cytotoxic concentration (CC50) was 1130 nM.
With `CSc1ccc(/C=C2/C(C)=C(C(C)C(=O)N3CCN(c4ccncc4)CC3)c3cc(F)ccc32)cc1` (stereo not given), half-maximal cytotoxicity (CC50) was put at 2200 nM.
Compound `CSc1ccc(/C=C2/C(C)=C(C(C)C(=O)NCCN3CCNCC3)c3cc(F)ccc32)cc1` (stereo not given) came in with a CC50 of 2220 nM.

For another test, the system named is PC-3. Description: Growth inhibition of human PC3 cells measured after 72 hrs by Celltiter-Glo reagent based assay. It is filed as functional. As to conditions: PC-3, 72 h. (In general: In ATP-based viability assays light output follows the ATP content of the culture.)
The compound `CSc1ccc(/C=C2/C(C)=C(C(C)C(=O)NCCN3CCCC3)c3cc(F)ccc32)cc1` (stereo not given) came in with a CC50 of 5.68 µM.
Turning to `CCN(CCN(C)C)C(=O)C(C)C1=C(C)/C(=C/c2ccc(SC)cc2)c2ccc(F)cc21` (stereo not given), the CC50 is 3.54 µM. Against the preceding compound, the CC50 is about 1.6-fold lower.
As for `CSc1ccc(/C=C2/C(C)=C(C(C)C(=O)N3CCN(c4ccncc4)CC3)c3cc(F)ccc32)cc1` (stereo not given), the CC50 is 4.68 µM.
Compound `CSc1ccc(/C=C2/C(C)=C(C(C)C(=O)NCCN3CCNCC3)c3cc(F)ccc32)cc1` (stereo not given) registered a CC50 of 5.91 µM.

For another test, the system named is MDA-MB-231. Description: Growth inhibition of human MDA-MB-231 cells measured after 96 hrs by Celltiter-Glo reagent based assay. As to conditions: MDA-MB-231, 96 h. The format is functional.
In turn, `CSc1ccc(/C=C2/C(C)=C(C(C)C(=O)NCCN3CCCC3)c3cc(F)ccc32)cc1` (stereo not given) showed a CC50 of 5 µM.
Same read-out and setting: under `CCN(CCN(C)C)C(=O)C(C)C1=C(C)/C(=C/c2ccc(SC)cc2)c2ccc(F)cc21` (stereo not given) stands 3.18 µM; under `CSc1ccc(/C=C2/C(C)=C(C(C)C(=O)N3CCN(c4ccncc4)CC3)c3cc(F)ccc32)cc1` (stereo not given), 3.95 µM.
The same measure, in the same setting: under `CSc1ccc(/C=C2/C(C)=C(C(C)C(=O)NCCN3CCNCC3)c3cc(F)ccc32)cc1` (stereo not given) stands 5.32 µM.

System in the next test: not listed separately
Description: Growth inhibition of mouse CPC300 cells measured after 72 hrs by Celltiter-Glo reagent based assay. The format is functional.
Conditions: not given
The method, boiled down: (§1)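 Cell line sources: Raji is a Burkitt's lymphoma line (FAB L3); Jurkat E6-1 is an acute T-cell leukemia line; REH is a patient-derived precursor B-cell ALL line expressing only wild-type MLL and wild-type AF4; 697 was established from bone marrow of children with relapsed ALL; CPC300 derives from a mouse model of choroid plexus carcinoma.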
As to `CSc1ccc(/C=C2/C(C)=C(C(C)C(=O)NCCN3CCCC3)c3cc(F)ccc32)cc1` (stereo not given), the EC50 entry is “Not Active”.
Take `CCN(CCN(C)C)C(=O)C(C)C1=C(C)/C(=C/c2ccc(SC)cc2)c2ccc(F)cc21` (stereo not given): the EC50 result was “Not Active”.
On the same count and under the same terms, under `CSc1ccc(/C=C2/C(C)=C(C(C)C(=O)N3CCN(c4ccncc4)CC3)c3cc(F)ccc32)cc1` (stereo not given) stands “Not Active”; under `CSc1ccc(/C=C2/C(C)=C(C(C)C(=O)NCCN3CCNCC3)c3cc(F)ccc32)cc1` (stereo not given), “Not Active”.

System in a further test: not listed separately
Description: Growth inhibition of human NALM16 cells measured after 72 hrs by Celltiter-Glo reagent based assay. It is filed as functional.
Conditions: not given
Turning to `CSc1ccc(/C=C2/C(C)=C(C(C)C(=O)NCCN3CCCC3)c3cc(F)ccc32)cc1` (stereo not given), the EC50 result was “Not Active”.
For `CCN(CCN(C)C)C(=O)C(C)C1=C(C)/C(=C/c2ccc(SC)cc2)c2ccc(F)cc21` (stereo not given), the half-maximal effective concentration (EC50) result was “Not Active”.
Regarding `CSc1ccc(/C=C2/C(C)=C(C(C)C(=O)N3CCN(c4ccncc4)CC3)c3cc(F)ccc32)cc1` (stereo not given), the EC50 entry was “Not Active”.
Take `CSc1ccc(/C=C2/C(C)=C(C(C)C(=O)NCCN3CCNCC3)c3cc(F)ccc32)cc1` (stereo not given): the EC50 entry is given as “Not Active”.

In another test the test system is Raji. In words: Growth inhibition of human Raji cells measured after 72 hrs by Celltiter-Glo reagent based assay. It is filed as functional, cell-based. Conditions: Homo sapiens, Raji, 72 h; read-out: EC50. The gist of the method: as §1
`CCN(CCN(C)C)C(=O)C(C)C1=C(C)/C(=C/c2ccc(SC)cc2)c2ccc(F)cc21` (stereo not given): the EC50 is less than 0.00038 µM.
Consider `CSc1ccc(/C=C2/C(C)=C(C(C)C(=O)NCCN3CCNCC3)c3cc(F)ccc32)cc1` (stereo not given), for which the EC50 came out at 45 µM.

The test is the same for the next values; noted with them: raji.
Regarding `CSc1ccc(/C=C2/C(C)=C(C(C)C(=O)NCCN3CCCC3)c3cc(F)ccc32)cc1` (stereo not given), the EC50 entry is reported as “Not Active”.
On the same count and under the same terms, to `CSc1ccc(/C=C2/C(C)=C(C(C)C(=O)N3CCN(c4ccncc4)CC3)c3cc(F)ccc32)cc1` (stereo not given) belongs “Not Active”.

For the next test, the system named is Jurkat E6.1. Description: Growth inhibition of human Jurkat E6-1 cells measured after 72 hrs by Celltiter-Glo reagent based assay. Conditions: Homo sapiens, Jurkat E6.1, 72 h; read-out: EC50. It is filed as functional, cell-based. The method, boiled down: as §1
Turning to `CSc1ccc(/C=C2/C(C)=C(C(C)C(=O)NCCN3CCCC3)c3cc(F)ccc32)cc1` (stereo not given), the EC50 worked out at 76 µM.

The test is the same for the next values; noted with them: jurkat e6.1.
With `CCN(CCN(C)C)C(=O)C(C)C1=C(C)/C(=C/c2ccc(SC)cc2)c2ccc(F)cc21` (stereo not given), the EC50 result is listed as “Not Active”.
Consider `CSc1ccc(/C=C2/C(C)=C(C(C)C(=O)N3CCN(c4ccncc4)CC3)c3cc(F)ccc32)cc1` (stereo not given), for which the EC50 entry was “Not Active”.
Same read-out and setting: to `CSc1ccc(/C=C2/C(C)=C(C(C)C(=O)NCCN3CCNCC3)c3cc(F)ccc32)cc1` (stereo not given) belongs “Not Active”.

Another test has as its system REH. Description: Growth inhibition of human REH cells measured after 72 hrs by CellTiter-Glo reagent based assay. The format is functional, cell-based. Conditions: Homo sapiens, REH, 72 h; read-out: EC50. The gist of the method:
as §1
Consider `CSc1ccc(/C=C2/C(C)=C(C(C)C(=O)NCCN3CCCC3)c3cc(F)ccc32)cc1` (stereo not given), for which the EC50 was found to be 76 µM.
Regarding `CCN(CCN(C)C)C(=O)C(C)C1=C(C)/C(=C/c2ccc(SC)cc2)c2ccc(F)cc21` (stereo not given), the half-maximal effective concentration (EC50) amounted to 10 µM.
Still for that read-out and setting: under `CSc1ccc(/C=C2/C(C)=C(C(C)C(=O)NCCN3CCNCC3)c3cc(F)ccc32)cc1` (stereo not given) stands 26 µM.

Staying with this test, now noted: reh.
Consider `CSc1ccc(/C=C2/C(C)=C(C(C)C(=O)N3CCN(c4ccncc4)CC3)c3cc(F)ccc32)cc1` (stereo not given), for which the EC50 entry is on record as “Not Active”.

For the next test, the system named is 697. Description: Growth inhibition of human 697 cells after 72 hrs by CellTiter-Glo reagent based assay. It is filed as functional, cell-based. As to conditions: 697. The method, boiled down: as §1
Regarding `CCN(CCN(C)C)C(=O)C(C)C1=C(C)/C(=C/c2ccc(SC)cc2)c2ccc(F)cc21` (stereo not given), the EC50 entry is “Not Active”.
As for `CSc1ccc(/C=C2/C(C)=C(C(C)C(=O)NCCN3CCNCC3)c3cc(F)ccc32)cc1` (stereo not given), the concentration giving a half-maximal response (EC50) result is “Not Active”.

The same test, now with this note: Homo sapiens, 697, 72 h; read-out: EC50.
In the case of `CSc1ccc(/C=C2/C(C)=C(C(C)C(=O)NCCN3CCCC3)c3cc(F)ccc32)cc1` (stereo not given), the EC50 stood at 76 µM.
As to `CSc1ccc(/C=C2/C(C)=C(C(C)C(=O)N3CCN(c4ccncc4)CC3)c3cc(F)ccc32)cc1` (stereo not given), the 50% effective concentration (EC50) is 76 µM.

The next test deals with BJ. In words: Growth inhibition of human BJ cells after 72 hrs by CellTiter-Glo reagent based assay. It is filed as cell-based.
Conditions: not given
Compound `CSc1ccc(/C=C2/C(C)=C(C(C)C(=O)NCCN3CCCC3)c3cc(F)ccc32)cc1` (stereo not given) displayed an EC50 of more than 7.57 µM.
As for `CCN(CCN(C)C)C(=O)C(C)C1=C(C)/C(=C/c2ccc(SC)cc2)c2ccc(F)cc21` (stereo not given), the EC50 was more than 7.57 µM.
The compound `CSc1ccc(/C=C2/C(C)=C(C(C)C(=O)N3CCN(c4ccncc4)CC3)c3cc(F)ccc32)cc1` (stereo not given) yielded an EC50 of more than 7.57 µM.
For the compound `CSc1ccc(/C=C2/C(C)=C(C(C)C(=O)NCCN3CCNCC3)c3cc(F)ccc32)cc1` (stereo not given), the EC50 is more than 7.57 µM.

The values above are taken from ChEMBL document CHEMBL4118188, “A small diversity library of α-methyl amide analogs of sulindac for probing anticancer structure-activity relationships” (Bioorg Med Chem Lett, 2018).
